Measurements: ChEMBL document CHEMBL4261546, “Synthesis of novel pentacyclic triterpene-Neu5Ac2en derivatives and investigation of their in vitro anti-influenza entry activity” (Medchemcomm, 2017)
Activity calls are given as the source filed them. No cut-off for these calls is given here.

What was measured:
[1] = Cytotoxicity against MDCK cells assessed as reduction in cell viability after 40 hrs by CellTiter-Glo assay; type: cell-based, Canis lupus familiaris; conditions: dog
Outline: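 MDCK cells seeded in DMEM with 10% FBS and cultured overnight at 37 °C, 5% CO2. Compounds added and incubated 40 h, then CellTiter-Glo viability measured. Viability % = background-corrected signal of treated well divided by control well, ×100. CC50 is the concentration giving 50% cell death.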

[2] = Selectivity index, ratio of CC50 for MDCK cells to IC50 for Influenza A virus (A/WSN/33(H1N1)) infected in MDCK cells; type: toxicity, cell-based; conditions: dog, read-out: Ratio CC50/IC50
Outline: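 SI = CC50/IC50. CC50 comes from the 40 h CellTiter-Glo viability assay in uninfected MDCK cells. IC50 comes from the 40 h CellTiter-Glo CPE-reduction assay with A/WSN/33 at MOI 0.1.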

MDCK [3] = assay: Cytotoxicity against MDCK cells assessed as reduction in cell viability at 10 uM after 40 hrs by CellTiter-Glo assay; type: cell-based, Canis lupus familiaris; conditions: dog
Outline: (§1)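 Preliminary cytotoxicity screen in MDCK cells at 10 μM and 100 μM. Cells seeded overnight in DMEM with 10% FBS at 37 °C, 5% CO2, then exposed to compound for 40 h. CellTiter-Glo read-out, viability expressed as % of untreated control after background correction. Paclitaxel served as positive control.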

Influenza A virus [4] = assay: Antiviral activity against Influenza A virus (A/WSN/33(H1N1)) infected in MDCK cells assessed as reduction in virus-induced cytopathic effect after 40 hrs by CellTiter-Glo assay; type: functional, organism-based; conditions: A/WSN/1933(H1N1)
Outline: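 MDCK cells grown overnight in DMEM with 10% FBS at 37 °C, 5% CO2. Medium replaced with compound plus A/WSN/33 virus (MOI 0.1) in DMEM with 1% FBS, 2 μg/mL TPCK-trypsin and 1% DMSO final. After 40 h, CellTiter-Glo luminescence read as CPE. IC50 is the mean of ≥3 independent determinations with standard deviations.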

MDCK [5] = assay: Cytotoxicity against MDCK cells assessed as reduction in cell viability at 100 uM after 40 hrs by CellTiter-Glo assay; type: cell-based, Canis lupus familiaris; conditions: dog; outline: as §1
Influenza A virus [6] = assay: Antiviral activity against Influenza A virus (A/WSN/33(H1N1)) infected in MDCK cells assessed as reduction in virus-induced cytopathic effect up to 100 uM after 40 hrs by microscopic method; type: functional, organism-based; conditions: A/WSN/1933(H1N1)
Outline: (§2)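 MDCK cultures were set up as in the CPE assay: compound with or without A/WSN/33 infection (MOI 0.1), DMEM with 1% FBS and TPCK-trypsin. At 40 h post-infection, wells carrying compound up to 100 μM were inspected microscopically. Scored features were cell aggregation and detachment from the dish.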

[7] = molecular target: Neuraminidase (Influenza A virus (strain A/Wilson-Smith/1933 H1N1) (Influenza A virus(strain A/WS/1933 H1N1))) (UniProt P03470); assay: Inhibition of Influenza A virus (A/WSN/33(H1N1)) NA up to 100 uM using 4-MUNANA as substrate after 30 mins by fluorescence spectrophotometric assay; conditions: Influenza A virus (A/WSN/1933(H1N1))
Neuraminidase (Influenza A virus (strain A/Wilson-Smith/1933 H1N1) (Influenza A virus(strain A/WS/1933 H1N1))), sequence (P03470 whole entry): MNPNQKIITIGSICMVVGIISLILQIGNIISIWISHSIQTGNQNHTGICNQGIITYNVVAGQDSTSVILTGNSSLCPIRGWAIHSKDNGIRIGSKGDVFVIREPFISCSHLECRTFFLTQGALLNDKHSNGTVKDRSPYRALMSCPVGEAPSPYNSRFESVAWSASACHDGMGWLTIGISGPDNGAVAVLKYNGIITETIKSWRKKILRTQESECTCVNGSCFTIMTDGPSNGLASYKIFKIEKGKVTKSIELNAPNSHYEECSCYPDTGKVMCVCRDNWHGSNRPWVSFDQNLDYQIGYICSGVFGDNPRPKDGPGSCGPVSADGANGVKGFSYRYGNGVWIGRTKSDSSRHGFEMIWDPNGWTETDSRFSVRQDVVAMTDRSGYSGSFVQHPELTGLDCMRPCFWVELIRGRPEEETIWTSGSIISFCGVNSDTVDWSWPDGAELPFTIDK
Outline: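 NA activity was measured with A/WSN/33 virus as the enzyme source, mixed with compound and 20 μM MUNANA in 32.5 mM MES (4 mM CaCl2, pH 6.5). Incubated 30 min at 37 °C, then stopped with 34 mM NaOH. Fluorescent product read at ex 360 nm / em 460 nm.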

[8] = molecular target: Hemagglutinin (Influenza A virus) (UniProt B4URE7); assay: Inhibition of Influenza A virus (A/WSN/33(H1N1)) HA-mediated haemagglutination in chicken RBC at 1.5 to 40 uM after 30 mins; type: cell-based; conditions: Influenza A virus (A/WSN/1933(H1N1))
Hemagglutinin (Influenza A virus), sequence (B4URE7 as listed by the source): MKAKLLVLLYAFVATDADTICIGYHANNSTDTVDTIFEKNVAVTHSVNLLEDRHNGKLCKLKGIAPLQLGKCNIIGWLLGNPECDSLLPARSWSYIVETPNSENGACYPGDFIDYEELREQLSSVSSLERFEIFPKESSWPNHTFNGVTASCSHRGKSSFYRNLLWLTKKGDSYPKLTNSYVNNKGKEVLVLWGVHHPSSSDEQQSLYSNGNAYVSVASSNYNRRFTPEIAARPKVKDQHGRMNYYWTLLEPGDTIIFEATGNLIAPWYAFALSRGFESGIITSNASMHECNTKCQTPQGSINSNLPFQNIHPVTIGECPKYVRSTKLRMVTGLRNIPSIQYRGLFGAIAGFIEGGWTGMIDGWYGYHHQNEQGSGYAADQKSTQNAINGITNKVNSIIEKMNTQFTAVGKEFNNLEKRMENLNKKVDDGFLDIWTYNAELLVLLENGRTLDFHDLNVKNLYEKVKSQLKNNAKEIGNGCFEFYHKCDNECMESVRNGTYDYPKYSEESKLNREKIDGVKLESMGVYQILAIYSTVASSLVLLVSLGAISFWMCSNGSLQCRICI
Outline: (§3)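 Hemagglutination assay. Freshly prepared 1% v/v chicken RBCs in saline were then added. After 30 min at room temperature, RBC aggregation was scored visually. Anti-HA antibody was the reference.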

MDCK [9] = assay: Cytotoxicity against MDCK cells assessed as morphological changes up to 100 uM after 40 hrs by microscopic method; type: cell-based, Canis lupus familiaris; conditions: dog; outline: as §2
Erythrocyte = assay: Induction of haemagglutination in chicken RBC at 1.5 to 40 uM after 30 mins; type: cell-based, Gallus gallus; conditions: 0.5 h; outline: as §3
[10] = Inhibition of Influenza virus NA; design: species or system unidentified influenza virus

COC(=O)C1=C[C@H](n2cc(CNC(=O)[C@]34CCC(C)(C)C[C@H]3C3=CC[C@@H]5[C@@]6(C)CC[C@H](O)C(C)(C)[C@@H]6CC[C@@]5(C)[C@]3(C)C[C@H]4O)nn2)[C@@H](NC(C)=O)[C@H]([C@H](O)[C@H](O)CO)O1
CC50 at 40 h [1]: > 200 µM
selectivity ratio [2]: > 3.6
Activity (MDCK [3]): Non-Toxic
IC50 (Influenza A virus [4]): 55 µM

COC(=O)C1=C[C@@H](n2cc(CNC(=O)[C@]34CCC(C)(C)C[C@H]3C3=CC[C@@H]5[C@@]6(C)CC[C@H](O)C(C)(C)[C@@H]6CC[C@@]5(C)[C@]3(C)CC4)nn2)[C@@H](NC(C)=O)[C@H]([C@H](O)[C@H](O)CO)O1
Activity (MDCK [3]): Non-Toxic
IC50 (Influenza A virus [4]): > 100 µM

C=C(C)[C@@H]1CC[C@]2(C(=O)N[C@H]3C=C(C(=O)OC)O[C@@H]([C@H](O)[C@H](O)CO)[C@@H]3NC(C)=O)CC[C@]3(C)[C@H](CC[C@@H]4[C@@]5(C)CC[C@H](O)C(C)(C)[C@@H]5CC[C@]43C)[C@@H]12
Activity (MDCK [3]): Non-Toxic
IC50 (Influenza A virus [4]): > 100 µM

COC(=O)C1=C[C@H](NC(=O)[C@]23CC[C@@H](C)[C@H](C)[C@H]2C2=CC[C@@H]4[C@@]5(C)CC[C@H](O)C(C)(C)[C@@H]5CC[C@@]4(C)[C@]2(C)CC3)[C@@H](NC(C)=O)[C@H]([C@H](O)[C@H](O)CO)O1
Activity (MDCK [5]): Toxic
Activity (MDCK [3]): Non-Toxic

COC(=O)C1=C[C@H](n2cc(CNC(=O)[C@]34CC[C@@H](C)[C@H](C)[C@H]3C3=CC[C@@H]5[C@@]6(C)CC[C@H](O)C(C)(C)[C@@H]6CC[C@@]5(C)[C@]3(C)CC4)nn2)[C@@H](NC(C)=O)[C@H]([C@H](O)[C@H](O)CO)O1
Activity (MDCK [5]): Toxic
Activity (MDCK [3]): Non-Toxic
IC50 (Influenza A virus [4]): > 100 µM

COC(=O)C1=C[C@@H](n2cc(CNC(=O)[C@]34CC[C@@H](C)[C@H](C)[C@H]3C3=CC[C@@H]5[C@@]6(C)CC[C@H](O)C(C)(C)[C@@H]6CC[C@@]5(C)[C@]3(C)CC4)nn2)[C@@H](NC(C)=O)[C@H]([C@H](O)[C@H](O)CO)O1
Activity (MDCK [5]): Toxic
Activity (MDCK [3]): Non-Toxic
IC50 (Influenza A virus [4]): > 100 µM

COC(=O)C1=C[C@H](NC(=O)[C@]23CC[C@@H](C)[C@H](C)[C@H]2C2=CC[C@@H]4[C@@]5(C)CC[C@H](O)C(C)(C)[C@@H]5CC[C@@]4(C)[C@]2(C)CC3)[C@H](NC(C)=O)[C@H]([C@H](OC(C)=O)[C@@H](COC(C)=O)OC(C)=O)O1
Activity (MDCK [5]): Non-Toxic
CC50 at 40 h [1]: 136 µM
selectivity ratio [2]: 7.1
Activity (MDCK [3]): Non-Toxic
IC50 (Influenza A virus [4]): 19.2 µM

COC(=O)C1=C[C@H](n2cc(CNC(=O)[C@]34CCC(C)(C)C[C@H]3C3=CC[C@@H]5[C@@]6(C)CC[C@H](O)C(C)(C)[C@@H]6CC[C@@]5(C)[C@]3(C)CC4)nn2)[C@@H](NC(C)=O)[C@H]([C@H](OC(C)=O)[C@@H](COC(C)=O)OC(C)=O)O1
Activity (MDCK [5]): Toxic
Activity (MDCK [3]): Non-Toxic

COc1cc(/C=C/C(=O)CC(=O)/C=C/c2ccc(O)c(OC)c2)ccc1O [CURCUMIN]
selectivity ratio [2]: 7.2
IC50 (Influenza A virus [4]): 6.7 µM

COC(=O)C1=C[C@H](n2cc(CNC(=O)[C@]34CC[C@@H](C)[C@H](C)[C@H]3C3=CC[C@@H]5[C@@]6(C)CC[C@H](O)C(C)(C)[C@@H]6CC[C@@]5(C)[C@]3(C)CC4)nn2)[C@@H](NC(C)=O)[C@H]([C@H](OC(C)=O)[C@@H](COC(C)=O)OC(C)=O)O1
Activity (MDCK [5]): Toxic
Activity (MDCK [3]): Non-Toxic

COC(=O)C1=C[C@H](NC(=O)[C@]23CCC(C)(C)C[C@H]2C2=CC[C@@H]4[C@@]5(C)CC[C@H](O)C(C)(C)[C@@H]5CC[C@@]4(C)[C@]2(C)C[C@H]3O)[C@@H](NC(C)=O)[C@H]([C@H](OC(C)=O)[C@@H](COC(C)=O)OC(C)=O)O1
CC50 at 40 h [1]: > 200 µM
selectivity ratio [2]: > 32.3
Activity (MDCK [3]): Non-Toxic
IC50 (Influenza A virus [4]): 15.5 µM

COC(=O)C1=C[C@H](NC(=O)[C@]23CCC(C)(C)C[C@H]2C2=CC[C@@H]4[C@@]5(C)CC[C@H](O)C(C)(C)[C@@H]5CC[C@@]4(C)[C@]2(C)CC3)[C@@H](NC(C)=O)[C@H]([C@H](O)[C@H](O)CO)O1
Activity (MDCK [5]): Toxic
Activity (MDCK [3]): Non-Toxic

C=C(C)[C@@H]1CC[C@]2(C(=O)N[C@H]3C=C(C(=O)OC)O[C@@H]([C@H](OC(C)=O)[C@@H](COC(C)=O)OC(C)=O)[C@@H]3NC(C)=O)CC[C@]3(C)[C@H](CC[C@@H]4[C@@]5(C)CC[C@H](O)C(C)(C)[C@@H]5CC[C@]43C)[C@@H]12
Activity (MDCK [3]): Non-Toxic
IC50 (Influenza A virus [4]): > 100 µM

COC(=O)C1=C[C@H](n2cc(CNC(=O)[C@]34CCC(C)(C)C[C@H]3C3=CC[C@@H]5[C@@]6(C)CC[C@H](O)C(C)(C)[C@@H]6CC[C@@]5(C)[C@]3(C)C[C@H]4O)nn2)[C@@H](NC(C)=O)[C@H]([C@H](OC(C)=O)[C@@H](COC(C)=O)OC(C)=O)O1
Activity (MDCK [5]): Toxic
Activity (MDCK [3]): Non-Toxic
IC50 (Influenza A virus [4]): > 100 µM

COC(=O)C1=C[C@H](NC(=O)[C@]23CCC(C)(C)C[C@H]2C2=CC[C@@H]4[C@@]5(C)CC[C@H](O)C(C)(C)[C@@H]5CC[C@@]4(C)[C@]2(C)CC3)[C@@H](NC(C)=O)[C@H]([C@H](OC(C)=O)[C@@H](COC(C)=O)OC(C)=O)O1
Activity (Influenza A virus [6]): Active
inhibition [7]: inactive
CC50 at 40 h [1]: 188 µM
inhibition [8]: Active
Activity (MDCK [9]): Non-Toxic
Activity (Erythrocyte): Non-Toxic
selectivity ratio [2]: 22.7
Activity (MDCK [3]): Non-Toxic
IC50 (Influenza A virus [4]): 8.3 µM

COC(=O)C1=C[C@H](n2cc(CNC(=O)[C@]34CCC(C)(C)C[C@H]3C3=CC[C@@H]5[C@@]6(C)CC[C@H](O)C(C)(C)[C@@H]6CC[C@@]5(C)[C@]3(C)CC4)nn2)[C@@H](NC(C)=O)[C@H]([C@H](O)[C@H](O)CO)O1
CC50 at 40 h [1]: > 200 µM
selectivity ratio [2]: > 7.1
Activity (MDCK [3]): Non-Toxic
IC50 (Influenza A virus [4]): 28.3 µM

C=C(C)[C@@H]1CC[C@]2(C(=O)NCc3cn([C@H]4C=C(C(=O)OC)O[C@@H]([C@H](OC(C)=O)[C@@H](COC(C)=O)OC(C)=O)[C@@H]4NC(C)=O)nn3)CC[C@]3(C)[C@H](CC[C@@H]4[C@@]5(C)CC[C@H](O)C(C)(C)[C@@H]5CC[C@]43C)[C@@H]12
Activity (MDCK [5]): Toxic
Activity (MDCK [3]): Non-Toxic

CC(=O)N[C@H]1[C@H]([C@H](O)[C@H](O)CO)OC(C(=O)O)=C[C@@H]1O [NEU5AC2EN]
Ki [10]: 4 µM

C=C(C)[C@@H]1CC[C@]2(C(=O)NCc3cn([C@H]4C=C(C(=O)OC)O[C@@H]([C@H](O)[C@H](O)CO)[C@@H]4NC(C)=O)nn3)CC[C@]3(C)[C@H](CC[C@@H]4[C@@]5(C)CC[C@H](O)C(C)(C)[C@@H]5CC[C@]43C)[C@@H]12
Activity (MDCK [3]): Non-Toxic
IC50 (Influenza A virus [4]): > 100 µM

COC(=O)C1=C[C@H](NC(=O)[C@]23CCC(C)(C)C[C@H]2C2=CC[C@@H]4[C@@]5(C)CC[C@H](O)C(C)(C)[C@@H]5CC[C@@]4(C)[C@]2(C)C[C@H]3O)[C@@H](NC(C)=O)[C@H]([C@H](O)[C@H](O)CO)O1
CC50 at 40 h [1]: > 200 µM
selectivity ratio [2]: > 4.9
Activity (MDCK [3]): Non-Toxic
IC50 (Influenza A virus [4]): 40.5 µM
